Test results taken from ChEMBL document CHEMBL4368939, “4,6-Substituted-1H-Indazoles as potent IDO1/TDO dual inhibitors” (Bioorg Med Chem, 2019).
Activity calls are given as the source filed them. The rule behind the calls is not given here.

What was measured:
[1] = biological target: T1, Indoleamine 2,3-dioxygenase 1 (Homo sapiens, UniProt P14902); experiment: Inhibition of human IDO1 expressed in Escherichia coli at 10 uM using L-tryptophan as substrate after 1 hr by UV absorption analysis
Outline: (§1)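 N-terminal human IDO1 or TDO was expressed in E. coli and Ni affinity-purified. Enzyme (100 nM) was incubated with compounds for 1 h at room temperature in Ca/Mg-free potassium phosphate buffer with […], 40 mM ascorbate, 200 µg/ml catalase and 20 µM methylene blue. Stop: 30% TCA, 65°C 15 min. Kynurenine read with DMAB at 480 nm against a standard curve. Triplicate, mean ± SD.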
Target sequence in this assay (P14902 whole entry, looked up): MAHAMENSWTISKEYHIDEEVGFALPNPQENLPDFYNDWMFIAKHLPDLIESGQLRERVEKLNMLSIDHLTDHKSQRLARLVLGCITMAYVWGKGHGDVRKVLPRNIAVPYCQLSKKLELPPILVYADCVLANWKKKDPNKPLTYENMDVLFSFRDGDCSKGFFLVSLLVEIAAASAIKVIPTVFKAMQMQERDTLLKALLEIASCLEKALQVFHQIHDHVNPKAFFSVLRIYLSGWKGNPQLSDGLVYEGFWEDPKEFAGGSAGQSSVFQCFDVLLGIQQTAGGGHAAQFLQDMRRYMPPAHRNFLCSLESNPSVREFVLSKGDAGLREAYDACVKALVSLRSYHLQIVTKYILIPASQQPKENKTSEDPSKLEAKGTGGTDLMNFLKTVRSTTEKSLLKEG

[2] = biological target: T2, Tryptophan 2,3-dioxygenase (Homo sapiens, UniProt P48775); experiment: Inhibition of human TDO expressed in Escherichia coli at 10 uM using L-tryptophan as substrate after 1 hr by UV absorption analysis; outline: as §1
Target sequence in this assay (P48775 whole entry, looked up): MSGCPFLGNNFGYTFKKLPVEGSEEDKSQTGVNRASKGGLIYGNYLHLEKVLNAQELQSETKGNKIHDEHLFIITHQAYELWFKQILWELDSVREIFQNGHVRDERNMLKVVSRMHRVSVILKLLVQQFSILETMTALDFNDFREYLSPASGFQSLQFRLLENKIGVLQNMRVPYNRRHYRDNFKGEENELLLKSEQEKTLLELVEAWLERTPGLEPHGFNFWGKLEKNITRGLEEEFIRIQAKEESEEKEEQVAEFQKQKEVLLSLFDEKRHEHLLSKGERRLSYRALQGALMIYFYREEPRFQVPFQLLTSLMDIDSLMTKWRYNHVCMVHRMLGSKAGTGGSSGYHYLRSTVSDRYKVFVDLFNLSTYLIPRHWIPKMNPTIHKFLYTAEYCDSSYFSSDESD

CT26 [3] = experiment: Antitumor activity against mouse CT26 cells transplanted in Balb/c mouse assessed as tumor growth inhibition at 20 mg/kg/day, po administered for 18 consecutive days relative to control; format: functional; settings: read-out: TGI
Outline: (§2)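 CT26 cells (100 µL of 1 × 10^7 cells/mL suspension) were injected s.c. into Balb/c mice. After 4 days, mice were randomized, 6 per group, and dosed orally once daily at 20, 40 or 80 mg/kg/day. Vehicle was 5% DMSO, 20% PEG400 and 75% deionized water. Tumors were measured by caliper every 3 days; volume = a × b²/2.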

[4] = biological target: T1, Indoleamine 2,3-dioxygenase 1; experiment: Inhibition of IDO1 in IFN-gamma-induced human HeLa cells assessed as reduction in L-kynurenine level after 24 hrs; format: cell-based
Outline: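 HeLa cells were plated for 24 h, then given IFNγ (50 ng/mL) plus inhibitors for 24 h; vehicle was 0.5% DMSO. Medium was mixed with 30% TCA and centrifuged. Supernatant kynurenine was reacted with 2% p-DMAB in acetic acid, read at 480 nm and quantified against an L-kynurenine standard curve. Triplicate, mean ± SD.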

HeLa [5] = experiment: Effect on IFN-gamma-induced IDO1 expression in human HeLa cells at 10 to 50 uM by Western blot analysis; format: functional, cell-based
Outline: (§3)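 HeLa cells were pretreated for 2 h with inhibitors (10, 20, 50 µM) or a JAK inhibitor (1 µM), then given IFNγ 50 ng/mL for 24 h; 0.5% DMSO served as negative control. RIPA lysates with equal protein were run on 10% SDS-PAGE and blotted to nitrocellulose. Probes: rabbit anti-IDO1 (1:1000) and anti-GAPDH (1:4000) overnight at 4°C; HRP anti-rabbit 90 min.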

HeLa [6] = experiment: Reduction in IFN-gamma-induced IDO1 expression in human HeLa cells by Western blot analysis; format: functional, cell-based; outline: as §3
[7] = biological target: T2, Tryptophan 2,3-dioxygenase; experiment: Inhibition of human TDO expressed in human A172 assessed as reduction in kynurenine formation using L-tryptophan as substrate after 24 hrs
Outline: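 A172 cells, which express TDO highly, were plated at 2 × 10^4 cells/well overnight. Cells were then exposed to compounds with L-Trp (20 µg/ml) for 24 h. Medium was treated with 30% TCA at 65°C for 30 min and centrifuged. Kynurenine was measured with 2% p-DMAB at 480 nm against an L-kynurenine standard curve.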

CT26 [8] = experiment: Antitumor activity against mouse CT26 cells transplanted in Balb/c mouse assessed as tumor growth inhibition at 80 mg/kg/day, po administered for 18 consecutive days relative to control; format: functional; settings: read-out: TGI; outline: as §2
CT26 [9] = experiment: Antitumor activity against mouse CT26 cells transplanted in Balb/c mouse assessed as tumor growth inhibition at 40 mg/kg/day, po administered for 18 consecutive days relative to control; format: functional; settings: read-out: TGI; outline: as §2
[10] = biological target: T1, Indoleamine 2,3-dioxygenase 1; experiment: Inhibition of human IDO1 expressed in Escherichia coli using L-tryptophan as substrate after 1 hr by UV absorption analysis; outline: as §1
Target sequence in this assay (P14902 whole entry): as the sequence (P14902 whole entry, looked up) above

[11] = biological target: T2, Tryptophan 2,3-dioxygenase; experiment: Inhibition of human TDO expressed in Escherichia coli at using L-tryptophan as substrate after 1 hr by UV absorption analysis; outline: as §1
Target sequence in this assay (P48775 whole entry): as the sequence (P48775 whole entry, looked up) above

HeLa [12] = experiment: Reduction in IFN-gamma-induced GAPDH expression in human HeLa cells by Western blot analysis; format: ADME, cell-based; outline: as §3
[13] = biological target: T2, Tryptophan 2,3-dioxygenase; experiment: Inhibition of TDO (unknown origin)
Target sequence in this assay (P48775 whole entry): as the sequence (P48775 whole entry, looked up) above

| inhibition [1] | inhibition [2] | SMILES | further results |
| --- | --- | --- | --- |
| 50% | inactive | Oc1ccc(CNc2cc(Br)cc3[nH]ncc23)cc1O | – |
| 47% | inactive | CC(C)Nc1cc(Br)cc2[nH]ncc12 | – |
| 14% | inactive | CC(Nc1cc(Br)cc2[nH]ncc12)c1ccccc1 (stereo not drawn) | – |
| 60% | 19% | Cc1cc(O)ccc1CNc1cc(Br)cc2[nH]ncc12 | – |
| inactive | 73% | Nc1nc(CNc2cc(Br)cc3[nH]ncc23)cs1 | – |
| 36% | inactive | Nc1ccccc1CNc1cc(Br)cc2[nH]ncc12 | – |
| 57% | inactive | O=C(O)CNc1cccc(CNc2cc(Br)cc3[nH]ncc23)c1 | – |
| 69% | inactive | Oc1ccc(CNc2cc(Br)cc3[nH]ncc23)c(F)c1 | – |
| 29% | 64% | Brc1cc(NCc2ccco2)c2cn[nH]c2c1 | – |
| 17% | 56% | CC(Nc1cc(Br)cc2[nH]ncc12)c1ccc([N+](=O)[O-])cc1 (stereo not drawn) | – |
| 53% | inactive | ONc1cccc(CNc2cc(Br)cc3[nH]ncc23)c1 | – |
| – | inactive | Oc1ccc(CNc2cc(Br)cc3[nH]ncc23)cc1 | inhibition [4]: inactive; Activity (HeLa [5]): inactive |
| 28% | 30% | Cc1cc(CNc2cc(Br)cc3[nH]ncc23)ccc1O | – |
| 16% | 54% | Brc1cc(NCc2cnc[nH]2)c2cn[nH]c2c1 | – |
| 20% | 75% | NS(=O)(=O)c1ccc(CNc2cc(Br)cc3[nH]ncc23)cc1 | – |
| 91% | 85% | Brc1cc(NCc2cccc3nonc23)c2cn[nH]c2c1 | IC50 [4]: 1370 nM; inhibition [4]: Dose-dependent effect; Activity (HeLa [6]): Dose-dependent effect; IC50 [7]: 7540 nM; inhibition [7]: Dose-dependent effect; inhibition in vivo at 80 mg/kg/day (CT26 [8]): 47.3%; inhibition in vivo at 40 mg/kg/day (CT26 [9]): 38.1%; inhibition in vivo at 20 mg/kg/day (CT26 [3]): 21.7%; IC50 [10]: 740 nM; IC50 [11]: 2940 nM; Activity (HeLa [12]): Toxic |
| 16% | 56% | FC(F)(F)c1cccc(CNc2cc(Br)cc3[nH]ncc23)c1 | – |
| 40% | inactive | Oc1ccc(CNc2cc(Br)cc3[nH]ncc23)c(O)c1 | – |
| 68% | 62% | Brc1cc(NCc2ccc3c(c2)OCO3)c2cn[nH]c2c1 | – |
| 70% | 73% | N#Cc1ccc(CNc2cc(Br)cc3[nH]ncc23)cc1 | – |

The remaining lines, values behind:

| SMILES | inhibition [1] | inhibition [2] | further results |
| --- | --- | --- | --- |
| Oc1cccc(CNc2cc(Br)cc3[nH]ncc23)c1 | 45% | 55% | – |
| Nc1cc(CNc2cc(Br)cc3[nH]ncc23)ccc1O | 32% | inactive | – |
| Nc1cccc(CNc2cc(Br)cc3[nH]ncc23)c1 | 31% | inactive | – |
| CC(=O)Nc1ccc(CNc2cc(Br)cc3[nH]ncc23)cc1 | 48% | inactive | – |
| Nc1ccccc1CC(=O)Nc1ccc(CCNc2cc(Br)cc3[nH]ncc23)cc1 | 3% | 29% | – |
| OC1CCCC(Nc2cccc(CNc3cc(Br)cc4[nH]ncc34)c2)C1 (stereo not drawn) | 52% | 50% | – |
| Nc1ccc(CNc2cc(Br)cc3[nH]ncc23)cc1 | 3% | 24% | – |
| CCOC(=O)CNc1cccc(CNc2cc(Br)cc3[nH]ncc23)c1 | 29% | inactive | – |
| Nc1ccc2ccccc2c1CNc1cc(Br)cc2[nH]ncc12 | 15% | inactive | – |
| O=C1CCCC(Nc2cccc(CNc3cc(Br)cc4[nH]ncc34)c2)C1 (stereo not drawn) | 52% | 46% | – |
| OCc1ccc(CNc2cc(Br)cc3[nH]ncc23)cc1 | 45% | 56% | – |
| O=C(Nc1ccc(CCNc2cc(Br)cc3[nH]ncc23)cc1)NC1CCOCC1 | inactive | 20% | – |
| NS(=O)(=O)NCCNc1nonc1/C(=N/O)Nc1ccc(F)c(Br)c1 [EPACADOSTAT] | – | – | inhibition in vivo at 20 mg/kg/day (CT26 [3]): 39.2% |
| Brc1cc(NCc2cccs2)c2cn[nH]c2c1 | 54% | 53% | – |
| Nc1ccc(CCNc2cc(Br)cc3[nH]ncc23)cc1 | 2% | inactive | – |
| Oc1ccc(CNc2cc(Br)cc3[nH]ncc23)cc1Cl | 60% | 19% | – |
| ONc1ccc(CNc2cc(Br)cc3[nH]ncc23)cc1 | inactive | 6% | – |
| Oc1ccc(CNc2cc(Br)cc3[nH]ncc23)cc1F | 52% | 26% | – |
| Brc1cc(NCc2ccncc2)c2cn[nH]c2c1 | 54% | 55% | – |
| O=C1c2ccccc2-n2c1nc1ccccc1c2=O [TRYPTANTHRIN] | – | – | IC50 [13]: 900 nM |
| Brc1cc(NCc2cccc3sccc23)c2cn[nH]c2c1 | 3% | 56% | – |
| CN1CCN(C(=O)c2ccc(Cn3nnc4c3C(=O)c3ccccc3C4=O)cc2)CC1 | – | – | IC50 [13]: 30 nM |
